For test [1], the system named is NCI-H460. As to the kind of experiment: Cytotoxicity against human NCI-H460 cells at 45 uM after 48 hrs by MTT assay. The test is classed as functional, cell-based. In outline: (§1)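 Cells grown in RPMI-1640 with L-glutamine, 1 mM pyruvate, penicillin/streptomycin, 0.2% bicarbonate and 10% FBS, seeded at 6000 cells/well. After 24 h, compound in DMSO diluted into serum-free medium was added (DMSO under 1% final), as a single screening concentration or a dilution series. Viability by MTT reduction after 48 h.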
A general note: Formazan colour is commonly taken as a measure of viable cells.

In test [2] the target is Delta-type opioid receptor (Homo sapiens) (UniProt P41143). As to the kind of experiment: Displacement of [3H][D-Ala2,D-Leu5]enkephalin from human cloned delta opioid receptor at 10 uM. In outline:
(§2)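 Receptor screen run by the NIMH Psychoactive Drug Screening Program. Each compound at 10 μM incubated with the relevant receptor preparation; percent inhibition of radioligand binding determined.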
A general note: Loss of bound radioactivity is the signal in a displacement assay; it reports binding, not function.

Test [3] has the same target. The test can be described thus: Agonist activity at human delta opioid receptor expressed in CHO cells assessed as inhibition of forskolin-stimulated adenylyl cyclase relative to [D-Pen2,D-Pen5]-enkephalin. The test is classed as functional, cell-based. Summed up: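 δ-Opioid receptor-expressing CHO cells washed with serum-free F12 Ham's medium, labelled 8 h with 1.2 μCi [3H]adenine. Then 40 min at 37 °C with 50 μM Ro20-1724, peptidase inhibitors (10 μM bestatin, 30 μM captopril, 50 μM L-leucyl-L-leucine), 50 μM forskolin and varied ligand concentrations. [3H]cAMP isolated on cation-exchange resin and alumina, counted with [14C]cAMP recovery correction.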

Test [4] in a line: Displacement of radiolabeled MK801 from NMDA receptor at 10 uM. Summed up: as §2
The subject of test [5] is MDA-MB-435. The test can be described thus: Cytotoxicity against human MDA-MB-435 cells at 450 uM after 48 hrs by SRB assay. The test is classed as functional, cell-based. Summed up: (§3)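 MDA-MB-435 cells grown in IMEM with 10% FBS, attached 24 h in 96-well plates, then exposed 48 h to compound or EtOH vehicle. Fixed with 10% TCA at 4 °C for 1 h, stained with 0.4% SRB for 30 min, washed with 1% HOAc, solubilised in 10 mM Tris. Absorbance read at 560 nm. IC50 taken from linear portion of log dose-response curves.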
On the technique in general: The SRB assay estimates cell density from bound dye.

For a further test, the system named is N2a. As to the kind of experiment: Cytotoxicity against mouse Neuro2a cells at 45 uM after 48 hrs by MTT assay. The test is classed as functional, cell-based. Summed up:
as §1

The test system of test [6] is A10. As to the kind of experiment: Induction of nucleus breakdown into micronuclei in rat A10 cells. The test is classed as functional, cell-based. In outline:
(§4)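 A-10 cells on glass coverslips in Basal Medium Eagle with 10% FBS, treated 18-24 h. Methanol-fixed, blocked with 10% calf serum, probed with monoclonal β-tubulin antibody then FITC sheep anti-mouse secondary for 1 h. Nuclei stained with 0.1 μg/mL DAPI. Examined by fluorescence microscopy.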

Test [7] has as its system A10. As to the kind of experiment: Induction of actin microfilament disrupting activity in rat A10 cells at 45 uM after 24 hrs. Format: functional, cell-based. In outline: (§5)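 A-10 rat aortic smooth muscle cells on glass coverslips in BME with 10% fetal calf serum, treated 24 h. Fixed in 3% paraformaldehyde, permeabilised with 0.2% Triton X-100, reduced with sodium borohydride. Actin stained 45 min with 100 nM TRITC-phalloidin, DNA with DAPI. Examined by fluorescence microscopy.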

Test [8] has as its system MDA-MB-435. As to the kind of experiment: Cell cycle arrest in human MDA-MB-435 cells assessed as accumulation at G1 phase at 20 uM after 24 hrs by flow cytometry. Format: functional. Summed up:
(§6)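 MDA-MB-435 cells grown in IMEM with 10% FBS and gentamycin. Exposed 24 h to vehicle or sample, harvested and stained with Krishan's reagent. Propidium iodide intensity read by flow cytometry, with quality-control samples each run. Percentage of cells in each cycle phase fitted by manual analysis.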

The subject of test [9] is MDA-MB-435. The test can be described thus: Cell cycle arrest in human MDA-MB-435 cells assessed as accumulation at S phase at 20 uM after 24 hrs by flow cytometry. Format: functional. In outline: as §6
Test [10] deals with A10. The test can be described thus: Induction of microtubule depolymerization in rat A10 cells at 113 uM after 24 hrs by indirect immunofluorescence technique. The test is classed as functional, cell-based. In outline: as §4
Test [11] deals with NCI-H460. The test can be described thus: Induction of morphological changes in human NCI-H460 cells at 13.5 uM after 6 days. Format: functional.
For test [12], the system named is NCI-H460. The test can be described thus: Induction of morphological changes in human NCI-H460 cells at 13.5 uM after 24 hrs. Format: functional, cell-based.
In test [13] the test system is A10. As to the kind of experiment: Induction of actin microfilament disrupting activity in rat A10 cells at 113 uM after 24 hrs. The test is classed as functional, cell-based. Summed up:
as §5

The test system of test [14] is A10. The test can be described thus: Induction of microtubule depolymerization in rat A10 cells at 45 uM after 24 hrs by indirect immunofluorescence technique. Format: functional. The settings on record: A10, 24 h. Summed up: as §4
In test [15] the test system is NCI-H460. As to the kind of experiment: Cytotoxicity against human NCI-H460 cells after 48 hrs by MTT assay. To be noted: NCI-H460, 48 h. Format: functional, cell-based. In outline:
as §1

Test [16] has as its system MDA-MB-435. The test can be described thus: Cell cycle arrest in human MDA-MB-435 cells assessed as accumulation at G2/M phase at 20 uM after 24 hrs by flow cytometry. Format: functional. In outline: as §6
In test [17] the test system is MDA-MB-435. As to the kind of experiment: Cytotoxicity against human MDA-MB-435 cells after 48 hrs by SRB assay. Format: functional, cell-based. To be noted: MDA-MB-435, 48 h. Summed up: as §3

The source made the active and inactive calls. The rule behind the calls is not given here.

Sequence of Delta-type opioid receptor (Homo sapiens) (P41143 whole entry): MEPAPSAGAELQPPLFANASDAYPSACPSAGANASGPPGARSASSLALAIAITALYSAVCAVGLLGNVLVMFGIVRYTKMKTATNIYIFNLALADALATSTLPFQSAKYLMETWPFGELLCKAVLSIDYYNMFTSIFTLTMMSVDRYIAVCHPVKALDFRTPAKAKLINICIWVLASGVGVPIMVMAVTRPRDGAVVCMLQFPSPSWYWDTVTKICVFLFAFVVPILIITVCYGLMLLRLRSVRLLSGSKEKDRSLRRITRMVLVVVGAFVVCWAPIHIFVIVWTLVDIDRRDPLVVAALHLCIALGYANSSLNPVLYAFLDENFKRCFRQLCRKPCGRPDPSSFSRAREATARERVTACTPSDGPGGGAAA

The term inhibition denotes the change of the read-out against control, counted positive when it falls. A lower inhibition goes with a response near the control. Regarding `O=c1[nH]cc(-c2ccccc2)c2ccncc12`, the result (with NCI-H460 [1]; in test [3]; in the test on MDA-MB-435 [5]; with N2a) was inactive. Besides, the inhibition in [2] and in test [4] was 50% each time.

One may read the IC50 as the concentration needed to halve the response being measured. Read a high IC50 as weaker potency. For `Nc1ncc(-c2ccccc2)c2ccncc12` [LOPHOCLADINE B], the result with A10 [6], with A10 [10] and in the test with NCI-H460 [12] was Active. Further, the result in the test on A10 [7], with A10 [13] and with N2a was inactive. The Activity is on record as 19.8% in the test with MDA-MB-435 [8], 8% with MDA-MB-435 [9], 80% with NCI-H460 [11] and 72.2% with MDA-MB-435 [16]. Besides, the inhibition at 45 µM in the test with A10 [14] came out at 85%. The IC50 with NCI-H460 [15] was found to be 64.6 µM; in the test with MDA-MB-435 [17], 3.1 µM.

The values above are taken from ChEMBL document CHEMBL1157324, “Lophocladines, bioactive alkaloids from the red alga Lophocladia sp” (J Nat Prod, 2006).
